Results as given in ChEMBL document CHEMBL1629649, “Multiple regulatory pathways associated with high-level ciprofloxacin and multidrug resistance in Salmonella enterica serovar enteritidis: involvement of RamA and other global regulators” (2009).
Converted amounts (≈) assume the structure as drawn.

Assays:
Format in all cases: functional, Salmonella enterica subsp. enterica serovar Enteritidis
Salmonella enteritidis [1] = experiment: Antimicrobial activity against marA::aph-deficient ciprofloxacin-resistant Salmonella enterica serovar enteritidis isolate 104-cip harboring gyrA D87Y,S83F mutant gene by Etest
In short: (§1)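 Deletions (acrB, marA, soxS or ramA) were moved from SL1344 mutants into the isolates by P22 phage transduction. Transductants were selected on LB agar with 50 µg/ml kanamycin, and insertion of the kanamycin resistance gene was confirmed by PCR. MICs were then determined by Etest.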

Salmonella enteritidis [2] = experiment: Antimicrobial activity against Salmonella enterica serovar enteritidis isolate 5408 harboring gyrA D87Y mutant gene by Etest
Salmonella enteritidis [3] = experiment: Antimicrobial activity against acrB::aph-deficient ciprofloxacin-resistant Salmonella enterica serovar enteritidis isolate 104-cip harboring gyrA D87Y,S83F mutant gene by Etest; in short: as §1
Salmonella enteritidis [4] = experiment: Antimicrobial activity against acrB::aph-deficient ciprofloxacin-resistant Salmonella enterica serovar enteritidis isolate 5408-cip harboring gyrA D87Y, gyrB E466D, parE V461G mutant gene by Etest; in short: as §1
Salmonella enteritidis [5] = experiment: Antimicrobial activity against soxS::aph-deficient ciprofloxacin-resistant Salmonella enterica serovar enteritidis isolate 104-cip harboring gyrA D87Y,S83F mutant gene by Etest; in short: as §1
Salmonella enteritidis [6] = experiment: Antimicrobial activity against Salmonella enterica serovar enteritidis isolate 104 harboring gyrA D87Y mutant gene by Etest
Salmonella enteritidis [7] = experiment: Antimicrobial activity against ramA::aph-deficient ciprofloxacin-resistant Salmonella enterica serovar enteritidis isolate 5408-cip harboring gyrA D87Y, gyrB E466D, parE V461G mutant gene by Etest; in short: as §1
Salmonella enteritidis [8] = experiment: Antimicrobial activity against Salmonella enterica serovar enteritidis isolate 104-cip harboring gyrA D87Y,S83F mutant gene by Etest
Salmonella enteritidis [9] = experiment: Antimicrobial activity against ciprofloxacin-resistant Salmonella enterica serovar enteritidis isolate 5408-cip harboring gyrA D87Y, gyrB E466D, parE V461G mutant gene by Etest
Salmonella enteritidis [10] = experiment: Antimicrobial activity against acrB::aph-deficient Salmonella enterica serovar enteritidis isolate 4931 harboring gyrA D87Y mutant gene by Etest; in short: as §1
Salmonella enteritidis [11] = experiment: Antimicrobial activity against ciprofloxacin-resistant Salmonella enterica serovar enteritidis isolate 5408-cip harboring gyrB gene gyrA D87Y, parE V461G mutant gene by Etest
In short: (§2)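 Wild-type alleles of the target genes were carried on plasmids and introduced into the ciprofloxacin-selected mutants by electrotransformation. Transformants were selected on LB agar with 50 µg/ml kanamycin at 37°C overnight. Quinolone MICs of the transformants were read by Etest strips alongside those of the parent and mutant strains.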

Salmonella enteritidis [12] = experiment: Antimicrobial activity against acrB::aph-deficient Salmonella enterica serovar enteritidis isolate 5408 harboring gyrA D87Y mutant gene by Etest; in short: as §1
Salmonella enteritidis [13] = experiment: Antimicrobial activity against Salmonella enterica serovar enteritidis isolate 58 harboring gyrA D87Y mutant gene by Etest
Salmonella enteritidis [14] = experiment: Antimicrobial activity against acrB::aph-deficient Salmonella enterica serovar enteritidis isolate 51 harboring gyrA D87Y mutant gene by Etest; in short: as §1
Salmonella enteritidis [15] = experiment: Antimicrobial activity against acrB::aph-deficient Salmonella enterica serovar enteritidis isolate 104 harboring gyrA D87Y mutant gene by Etest; in short: as §1
Salmonella enteritidis [16] = experiment: Antimicrobial activity against Salmonella enterica serovar enteritidis isolate CUH52 by Etest
Salmonella enteritidis [17] = experiment: Antimicrobial activity against Salmonella enterica serovar enteritidis isolate 104 harboring gyrA gene by Etest
Salmonella enteritidis [18] = experiment: Antimicrobial activity against Salmonella enterica serovar enteritidis isolate 54 harboring gyrA D87Y mutant gene by Etest
Salmonella enteritidis [19] = experiment: Antimicrobial activity against acrB::aph-deficient Salmonella enterica serovar enteritidis isolate CUH60 harboring gyrA D87Y mutant gene by Etest; in short: as §1
Salmonella enteritidis [20] = experiment: Antimicrobial activity against Salmonella enterica serovar enteritidis isolate CUH48 by Etest
Salmonella enteritidis [21] = experiment: Antimicrobial activity against Salmonella enterica serovar enteritidis isolate NCTC 13349 by Etest
Salmonella enteritidis [22] = experiment: Antimicrobial activity against Salmonella enterica serovar enteritidis isolate 51 harboring gyrA D87Y mutant gene by Etest
Salmonella enteritidis [23] = experiment: Antimicrobial activity against Salmonella enterica serovar enteritidis isolate 5408 harboring gyrA gene by Etest
Salmonella enteritidis [24] = experiment: Antimicrobial activity against ciprofloxacin-resistant Salmonella enterica serovar enteritidis isolate 104-cip harboring gyrA gene by Etest; in short: as §2
Salmonella enteritidis [25] = experiment: Antimicrobial activity against ciprofloxacin-resistant Salmonella enterica serovar enteritidis isolate 5408-cip harboring parE gene gyrA D87Y, gyrB E466D mutant gene by Etest; in short: as §2
Salmonella enteritidis [26] = experiment: Antimicrobial activity against ciprofloxacin-resistant Salmonella enterica serovar enteritidis isolate 5408-cip harboring gyrA gene, gyrB E466D, parE V461G mutant gene by Etest; in short: as §2

SMILES | MIC (Salmonella enteritidis [1]) [µg/mL] | MIC (Salmonella enteritidis [2]) [µg/mL] | MIC (Salmonella enteritidis [3]) [µg/mL] | MIC (Salmonella enteritidis [4]) [µg/mL] | MIC (Salmonella enteritidis [5]) [µg/mL] | MIC (Salmonella enteritidis [6]) [µg/mL] | MIC (Salmonella enteritidis [7]) [µg/mL] | MIC (Salmonella enteritidis [8]) [µg/mL] | MIC (Salmonella enteritidis [9]) [µg/mL] | other results
CC1(C)S[C@@H]2[C@H](NC(=O)[C@H](N)c3ccccc3)C(=O)N2[C@H]1C(=O)O [AMPICILLIN] | 1.5 (≈ 4.29 µM) | 1 (≈ 2.86 µM) | 0.125 (≈ 0.358 µM) | 0.094 (≈ 0.269 µM) | 0.5 (≈ 1.43 µM) | 1 (≈ 2.86 µM) | 1 (≈ 2.86 µM) | 16 (≈ 45.8 µM) | 4 (≈ 11.4 µM) | –
O=C(O)c1cn(C2CC2)c2cc(N3CCNCC3)c(F)cc2c1=O [CIPROFLOXACIN] | 4 (≈ 12.1 µM) | – | 0.38 (≈ 1.15 µM) | 0.5 (≈ 1.51 µM) | 1.5 (≈ 4.53 µM) | – | 4 (≈ 12.1 µM) | – | – | MIC (Salmonella enteritidis [10]): 0.047 µg/mL (≈ 0.142 µM); MIC (Salmonella enteritidis [11]): 3 µg/mL (≈ 9.05 µM); MIC (Salmonella enteritidis [12]): 0.047 µg/mL (≈ 0.142 µM); MIC (Salmonella enteritidis [13]): 0.125 µg/mL (≈ 0.377 µM); MIC (Salmonella enteritidis [14]): 0.032 µg/mL (≈ 0.0966 µM); MIC (Salmonella enteritidis [15]): 0.032 µg/mL (≈ 0.0966 µM); MIC (Salmonella enteritidis [16]): 0.016 µg/mL (≈ 0.0483 µM); MIC (Salmonella enteritidis [17]): 0.047 µg/mL (≈ 0.142 µM); MIC (Salmonella enteritidis [18]): 0.19 µg/mL (≈ 0.573 µM); MIC (Salmonella enteritidis [19]): 0.032 µg/mL (≈ 0.0966 µM); MIC (Salmonella enteritidis [20]): 0.016 µg/mL (≈ 0.0483 µM); MIC (Salmonella enteritidis [21]): 0.023 µg/mL (≈ 0.0694 µM); MIC (Salmonella enteritidis [22]): 0.19 µg/mL (≈ 0.573 µM); MIC (Salmonella enteritidis [23]): 0.032 µg/mL (≈ 0.0966 µM); MIC (Salmonella enteritidis [24]): 0.094 µg/mL (≈ 0.284 µM); MIC (Salmonella enteritidis [25]): > 32 µg/mL; MIC (Salmonella enteritidis [26]): 1 µg/mL (≈ 3.02 µM)
CN(C)[C@@H]1C(O)=C(C(N)=O)C(=O)[C@@]2(O)C(O)=C3C(=O)c4c(O)cccc4[C@@](C)(O)[C@H]3C[C@@H]12 [TETRACYCLINE] | 1.5 (≈ 3.38 µM) | 1 (≈ 2.25 µM) | 0.25 (≈ 0.563 µM) | 0.094 (≈ 0.212 µM) | 0.75 (≈ 1.69 µM) | 1 (≈ 2.25 µM) | 1 (≈ 2.25 µM) | 12 (≈ 27 µM) | 1.5 (≈ 3.38 µM) | –
